Reference: ChEMBL document CHEMBL1641579, “Synthesis and biological evaluation of 7-substituted-1-(3-bromophenylamino)isoquinoline-4-carbonitriles as inhibitors of myosin light chain kinase and epidermal growth factor receptor” (Bioorg Med Chem, 2011)

Experiments:
[1] = target: T1, Ephrin type-B receptor 3 (Homo sapiens) (UniProt P54753); assay: Inhibition of EPHB3 assessed as residual activity at 10 uM
T1 sequence (whole entry): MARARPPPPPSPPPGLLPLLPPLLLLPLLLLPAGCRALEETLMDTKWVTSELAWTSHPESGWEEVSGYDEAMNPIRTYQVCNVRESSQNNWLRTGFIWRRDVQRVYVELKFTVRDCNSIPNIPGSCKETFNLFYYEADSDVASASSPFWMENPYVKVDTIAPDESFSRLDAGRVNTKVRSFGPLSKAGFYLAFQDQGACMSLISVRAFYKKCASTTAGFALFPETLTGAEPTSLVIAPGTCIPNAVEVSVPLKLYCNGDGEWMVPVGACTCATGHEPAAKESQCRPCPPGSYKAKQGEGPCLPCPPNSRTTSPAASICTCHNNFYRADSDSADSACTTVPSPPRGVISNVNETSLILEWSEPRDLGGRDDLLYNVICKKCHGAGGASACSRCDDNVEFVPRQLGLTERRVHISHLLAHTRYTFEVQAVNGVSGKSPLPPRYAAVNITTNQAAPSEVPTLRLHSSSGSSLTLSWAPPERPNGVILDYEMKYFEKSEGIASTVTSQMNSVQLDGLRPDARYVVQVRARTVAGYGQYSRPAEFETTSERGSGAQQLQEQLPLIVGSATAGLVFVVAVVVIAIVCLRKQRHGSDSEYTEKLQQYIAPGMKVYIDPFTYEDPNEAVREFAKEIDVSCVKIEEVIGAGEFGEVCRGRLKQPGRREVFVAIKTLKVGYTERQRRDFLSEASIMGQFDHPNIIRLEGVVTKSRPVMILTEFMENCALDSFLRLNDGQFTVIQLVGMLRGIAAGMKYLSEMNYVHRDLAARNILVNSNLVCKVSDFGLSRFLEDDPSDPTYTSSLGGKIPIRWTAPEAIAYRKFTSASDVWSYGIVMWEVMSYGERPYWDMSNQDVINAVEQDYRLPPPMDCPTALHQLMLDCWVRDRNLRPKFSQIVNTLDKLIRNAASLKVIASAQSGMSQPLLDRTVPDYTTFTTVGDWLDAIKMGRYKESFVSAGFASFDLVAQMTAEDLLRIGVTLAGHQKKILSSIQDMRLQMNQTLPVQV
Method in brief: (§1)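 Kinase panel screen run as a radioactive activity assay at single compound concentration. Score reported as percent activity remaining relative to DMSO controls (100%).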

[2] = target: Ribosomal protein S6 kinase alpha-3 (Homo sapiens) (UniProt P51812); assay: Inhibition of RSK2 assessed as residual activity at 10 uM
Ribosomal protein S6 kinase alpha-3 (Homo sapiens), sequence (P51812 whole entry): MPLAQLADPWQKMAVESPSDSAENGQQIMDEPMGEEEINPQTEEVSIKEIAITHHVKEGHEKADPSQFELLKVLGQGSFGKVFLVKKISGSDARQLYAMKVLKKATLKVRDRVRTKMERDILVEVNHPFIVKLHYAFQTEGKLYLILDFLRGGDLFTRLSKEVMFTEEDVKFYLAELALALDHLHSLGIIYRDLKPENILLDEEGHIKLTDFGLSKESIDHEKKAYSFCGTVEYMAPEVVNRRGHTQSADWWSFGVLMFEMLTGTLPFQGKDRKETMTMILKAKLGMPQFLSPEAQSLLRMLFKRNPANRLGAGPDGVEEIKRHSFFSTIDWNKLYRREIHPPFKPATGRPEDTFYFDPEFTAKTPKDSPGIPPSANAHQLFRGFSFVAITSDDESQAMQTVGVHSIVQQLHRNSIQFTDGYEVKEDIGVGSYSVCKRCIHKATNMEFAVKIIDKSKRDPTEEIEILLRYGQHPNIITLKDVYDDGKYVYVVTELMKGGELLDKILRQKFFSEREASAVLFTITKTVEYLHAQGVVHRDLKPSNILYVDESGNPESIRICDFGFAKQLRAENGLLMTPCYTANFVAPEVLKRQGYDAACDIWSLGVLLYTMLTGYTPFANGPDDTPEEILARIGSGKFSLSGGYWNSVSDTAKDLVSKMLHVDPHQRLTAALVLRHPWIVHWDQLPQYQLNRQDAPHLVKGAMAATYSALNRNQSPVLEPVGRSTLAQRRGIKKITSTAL
Method in brief: (§2)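 Panel screen by radioactive kinase assay at a single inhibitor concentration. Score is the percent activity remaining relative to DMSO controls (100%).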

[3] = target: MAP kinase-interacting serine/threonine-protein kinase 1 (Homo sapiens) (UniProt Q9BUB5); assay: Inhibition of MNK1 assessed as residual activity at 10 uM; method in brief: as §2
MAP kinase-interacting serine/threonine-protein kinase 1 (Homo sapiens), sequence (Q9BUB5 whole entry, looked up): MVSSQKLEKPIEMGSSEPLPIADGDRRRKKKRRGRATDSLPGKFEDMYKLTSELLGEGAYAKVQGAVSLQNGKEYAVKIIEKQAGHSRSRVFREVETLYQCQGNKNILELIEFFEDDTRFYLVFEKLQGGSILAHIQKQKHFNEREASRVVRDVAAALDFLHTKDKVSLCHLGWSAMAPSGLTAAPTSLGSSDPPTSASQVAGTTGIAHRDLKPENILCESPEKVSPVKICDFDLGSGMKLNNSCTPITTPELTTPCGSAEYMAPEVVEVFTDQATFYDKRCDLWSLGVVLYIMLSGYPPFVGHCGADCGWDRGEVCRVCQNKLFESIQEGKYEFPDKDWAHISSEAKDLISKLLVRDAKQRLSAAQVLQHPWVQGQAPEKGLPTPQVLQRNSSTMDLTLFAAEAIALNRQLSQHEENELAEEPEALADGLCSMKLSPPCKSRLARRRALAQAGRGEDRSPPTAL

[4] = target: MAP kinase-activated protein kinase 3 (Homo sapiens) (UniProt Q16644); assay: Inhibition of MAPKAPK3 assessed as residual activity at 10 uM; method in brief: as §1
MAP kinase-activated protein kinase 3 (Homo sapiens), sequence (Q16644 whole entry, looked up): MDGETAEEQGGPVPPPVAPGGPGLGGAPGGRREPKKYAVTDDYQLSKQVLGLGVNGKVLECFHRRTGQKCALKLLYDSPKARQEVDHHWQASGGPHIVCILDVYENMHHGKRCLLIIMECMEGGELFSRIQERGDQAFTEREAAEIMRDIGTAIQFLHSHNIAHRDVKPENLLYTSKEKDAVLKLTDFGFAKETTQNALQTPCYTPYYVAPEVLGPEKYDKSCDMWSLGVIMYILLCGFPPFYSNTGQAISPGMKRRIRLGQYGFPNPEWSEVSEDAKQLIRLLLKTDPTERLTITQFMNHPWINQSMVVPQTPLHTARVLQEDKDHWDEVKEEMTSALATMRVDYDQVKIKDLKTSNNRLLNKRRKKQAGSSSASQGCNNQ

[5] = target: T2, Serine/threonine-protein kinase STK11 (Homo sapiens) (UniProt Q15831); assay: Inhibition of LKB1 assessed as residual activity at 10 uM; method in brief: as §1
T2 sequence (whole entry): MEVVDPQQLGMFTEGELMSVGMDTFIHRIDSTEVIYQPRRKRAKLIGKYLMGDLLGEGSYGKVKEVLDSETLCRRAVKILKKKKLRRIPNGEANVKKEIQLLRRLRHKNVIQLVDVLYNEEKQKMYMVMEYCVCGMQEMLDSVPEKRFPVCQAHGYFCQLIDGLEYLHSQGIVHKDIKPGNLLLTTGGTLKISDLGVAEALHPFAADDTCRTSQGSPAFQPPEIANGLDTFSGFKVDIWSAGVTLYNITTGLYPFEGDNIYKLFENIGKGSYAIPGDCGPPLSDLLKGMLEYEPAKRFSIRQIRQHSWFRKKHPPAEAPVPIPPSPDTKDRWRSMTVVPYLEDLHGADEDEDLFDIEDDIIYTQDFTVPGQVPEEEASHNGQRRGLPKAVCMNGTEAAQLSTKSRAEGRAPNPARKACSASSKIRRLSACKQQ

[6] = target: T3, Serine/threonine-protein kinase Chk1 (Homo sapiens) (UniProt O14757); assay: Inhibition of CHK1 assessed as residual activity at 10 uM; method in brief: as §1
T3 sequence (whole entry): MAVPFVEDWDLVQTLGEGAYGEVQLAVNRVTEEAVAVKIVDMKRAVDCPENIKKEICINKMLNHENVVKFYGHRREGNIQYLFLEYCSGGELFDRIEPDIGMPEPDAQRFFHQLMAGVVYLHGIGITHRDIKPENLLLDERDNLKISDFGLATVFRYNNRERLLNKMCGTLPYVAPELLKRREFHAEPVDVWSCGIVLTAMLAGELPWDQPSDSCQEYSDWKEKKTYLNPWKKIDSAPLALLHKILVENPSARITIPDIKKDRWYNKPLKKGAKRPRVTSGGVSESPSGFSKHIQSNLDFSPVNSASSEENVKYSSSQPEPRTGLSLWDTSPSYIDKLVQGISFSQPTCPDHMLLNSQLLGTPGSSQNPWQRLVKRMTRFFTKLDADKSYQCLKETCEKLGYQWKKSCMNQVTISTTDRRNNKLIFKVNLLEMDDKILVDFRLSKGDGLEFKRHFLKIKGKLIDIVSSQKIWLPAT

[7] = target: T4, Protein kinase C zeta type (Homo sapiens) (UniProt Q05513); assay: Inhibition of PKCzeta assessed as residual activity at 10 uM; method in brief: as §2
T4 sequence (whole entry): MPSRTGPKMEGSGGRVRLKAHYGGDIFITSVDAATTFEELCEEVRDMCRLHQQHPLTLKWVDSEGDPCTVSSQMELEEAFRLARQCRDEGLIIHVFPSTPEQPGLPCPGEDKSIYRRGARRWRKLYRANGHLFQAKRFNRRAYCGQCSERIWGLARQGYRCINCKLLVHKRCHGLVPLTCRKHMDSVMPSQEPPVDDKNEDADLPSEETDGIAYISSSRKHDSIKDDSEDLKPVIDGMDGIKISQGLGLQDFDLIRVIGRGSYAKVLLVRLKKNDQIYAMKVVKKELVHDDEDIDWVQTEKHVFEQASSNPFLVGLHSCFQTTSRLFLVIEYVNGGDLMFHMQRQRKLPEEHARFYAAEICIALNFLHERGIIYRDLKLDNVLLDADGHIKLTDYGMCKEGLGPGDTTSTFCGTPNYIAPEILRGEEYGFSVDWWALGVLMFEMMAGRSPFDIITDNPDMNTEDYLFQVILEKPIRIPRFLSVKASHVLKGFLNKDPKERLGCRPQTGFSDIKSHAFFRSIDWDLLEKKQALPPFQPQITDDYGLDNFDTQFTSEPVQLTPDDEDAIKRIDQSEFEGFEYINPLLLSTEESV

[8] = target: Serine/threonine-protein kinase Chk2 (Homo sapiens) (UniProt O96017); assay: Inhibition of CHK2 assessed as residual activity at 10 uM; method in brief: as §1
Serine/threonine-protein kinase Chk2 (Homo sapiens), sequence (O96017 whole entry): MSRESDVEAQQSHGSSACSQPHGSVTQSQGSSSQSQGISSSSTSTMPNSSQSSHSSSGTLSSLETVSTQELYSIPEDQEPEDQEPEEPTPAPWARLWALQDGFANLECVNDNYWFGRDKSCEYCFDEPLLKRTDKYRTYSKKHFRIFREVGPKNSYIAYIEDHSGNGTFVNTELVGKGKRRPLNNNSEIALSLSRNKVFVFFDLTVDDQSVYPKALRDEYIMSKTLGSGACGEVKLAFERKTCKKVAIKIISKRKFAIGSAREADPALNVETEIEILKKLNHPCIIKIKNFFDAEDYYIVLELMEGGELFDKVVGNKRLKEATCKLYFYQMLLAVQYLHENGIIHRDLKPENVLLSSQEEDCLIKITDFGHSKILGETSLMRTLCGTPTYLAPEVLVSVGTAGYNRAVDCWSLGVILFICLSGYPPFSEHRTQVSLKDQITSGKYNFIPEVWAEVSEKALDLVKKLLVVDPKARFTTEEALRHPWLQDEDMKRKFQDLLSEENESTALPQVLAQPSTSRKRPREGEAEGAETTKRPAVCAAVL

[9] = target: Serine/threonine-protein kinase PAK 5 (Homo sapiens) (UniProt Q9P286); assay: Inhibition of PAK5 assessed as residual activity at 10 uM; method in brief: as §2
Serine/threonine-protein kinase PAK 5 (Homo sapiens), sequence (Q9P286 whole entry, looked up): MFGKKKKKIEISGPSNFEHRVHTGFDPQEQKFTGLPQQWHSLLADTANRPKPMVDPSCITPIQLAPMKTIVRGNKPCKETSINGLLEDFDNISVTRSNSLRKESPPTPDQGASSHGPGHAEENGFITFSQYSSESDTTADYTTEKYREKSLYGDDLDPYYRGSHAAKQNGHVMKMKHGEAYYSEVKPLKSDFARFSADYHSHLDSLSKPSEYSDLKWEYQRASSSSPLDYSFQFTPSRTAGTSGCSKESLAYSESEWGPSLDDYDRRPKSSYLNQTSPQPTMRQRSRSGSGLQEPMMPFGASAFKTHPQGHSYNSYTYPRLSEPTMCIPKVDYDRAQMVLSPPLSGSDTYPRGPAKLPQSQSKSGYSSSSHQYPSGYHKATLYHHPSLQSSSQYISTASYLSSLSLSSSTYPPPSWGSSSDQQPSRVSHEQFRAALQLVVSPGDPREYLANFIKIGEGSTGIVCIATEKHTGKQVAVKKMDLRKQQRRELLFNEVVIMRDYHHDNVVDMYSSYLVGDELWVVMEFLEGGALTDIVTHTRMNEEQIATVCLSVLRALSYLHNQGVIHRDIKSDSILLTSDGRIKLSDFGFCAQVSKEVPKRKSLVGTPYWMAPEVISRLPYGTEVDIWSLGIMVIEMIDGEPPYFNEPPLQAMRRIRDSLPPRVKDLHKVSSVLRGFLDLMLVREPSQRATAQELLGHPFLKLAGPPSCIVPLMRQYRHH

SMILES | Activity [1] | Activity [2] | Activity [3] | Activity [4] | Activity [5] | Activity [6] | Activity [7] | Activity [8] | Activity [9]
CN1CCN(CCC(=O)Nc2ccc3c(C#N)cnc(Nc4cccc(Br)c4)c3c2)CC1 | 90% | 71% | 95% | 91% | 100% | 68% | 95% | 53% | 85%
CN(C)C/C=C/C(=O)Nc1ccc2c(C#N)cnc(Nc3cccc(Br)c3)c2c1 | 95% | 87% | 61% | 75% | 99% | 75% | 91% | 51% | 86%
CN(C)CCCC(=O)Nc1ccc2c(C#N)cnc(Nc3cccc(Br)c3)c2c1 | 100% | 82% | 82% | 96% | 100% | 84% | 100% | 56% | 89%
